Data taken from ChEMBL document CHEMBL1151891, “Synthesis and anticancer activities of novel 3,5-disubstituted-1,2,4-oxadiazoles” (Bioorg Med Chem Lett, 2009).

Key:
Assay type in all cases: functional, cell-based
[1] = test system: DU-145; test: Anticancer activity against human DU145 cells after 24 hrs by MTT assay; conditions: DU-145, 24 h
Method in brief: (§1)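 Cells maintained in RPMI-1640 with 10% heat-inactivated FBS and 1% penicillin/streptomycin. Seeded at 4.0 × 10³ cells/well for 12 h, then exposed to compounds over a 10 nM–1 mM range for 24 h. MTT added to 0.5 mg/ml final for 30 min. Cells washed twice in PBS and lysed in DMSO. Absorbance read at 570 nm; IC50 reported.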

[2] = test system: LNCaP; test: Anticancer activity against human LNCAP cells after 24 hrs by MTT assay; method in brief: as §1
[3] = test system: MCF7; test: Anticancer activity against human MCF7 cells after 24 hrs by MTT assay; conditions: MCF7, 24 h; method in brief: as §1
[4] = Anticancer activity against human MDA231 cells after 24 hrs by MTT assay; conditions: MDA-MB-231, 24 h; method in brief: as §1
[5] = test system: HCT-116; test: Anticancer activity against human HCT116 cells after 24 hrs by MTT assay; conditions: HCT-116, 24 h; method in brief: as §1
[6] = test system: MIA PaCa-2; test: Anticancer activity against human MIAPaCa2 cells after 24 hrs by MTT assay; conditions: MIA PaCa-2, 24 h; method in brief: as §1
[7] = test system: PC-3; test: Anticancer activity against human PC3 cells after 24 hrs by MTT assay; conditions: PC-3, 24 h; method in brief: as §1

## COc1ccc(-c2noc(CC(C)=O)n2)cc1OC1CCCC1
[1]
  IC50: 302 µM
[2]
  IC50: 28.3 µM
[3]
  IC50: 174 µM
[4]
  IC50: 53.3 µM
[5]
  IC50: 185 µM
[6]
  IC50: 3.01 µM
[7]
  IC50: > 1000 µM

## COc1ccc(-c2noc(-c3ccncc3)n2)cc1OC1CCCC1
[1]
  IC50: > 1000 µM
[2]
  IC50: > 1000 µM
[3]
  IC50: > 1000 µM
[4]
  IC50: 240 µM
[5]
  IC50: > 1000 µM
[6]
  IC50: 9.33 µM
[7]
  IC50: > 1000 µM

## COc1ccc(-c2noc(-c3ccc(Cl)cc3)n2)cc1OC1CCCC1
[1]
  IC50: 122 µM
[2]
  IC50: 20.8 µM
[3]
  IC50: 174 µM
[4]
  IC50: 396 µM
[5]
  IC50: > 1000 µM
[6]
  IC50: 0.74 µM
[7]
  IC50: > 1000 µM

## COc1ccc(-c2noc(-c3ccccc3)n2)cc1OC1CCCC1
[1]
  IC50: > 1000 µM
[2]
  IC50: > 1000 µM
[3]
  IC50: > 1000 µM
[4]
  IC50: > 1000 µM
[5]
  IC50: > 1000 µM
[6]
  IC50: > 1000 µM
[7]
  IC50: > 1000 µM

## COc1ccc(-c2noc(-c3cccnc3)n2)cc1OC1CCCC1
[1]
  IC50: > 1000 µM
[2]
  IC50: > 1000 µM
[3]
  IC50: > 1000 µM
[4]
  IC50: > 1000 µM
[5]
  IC50: > 1000 µM
[6]
  IC50: > 1000 µM
[7]
  IC50: > 1000 µM

## COc1ccc(-c2noc(-c3ccc(F)cc3)n2)cc1OC1CCCC1
[1]
  IC50: 20.7 µM
[2]
  IC50: 87.9 µM
[3]
  IC50: 3.88 µM
[4]
  IC50: 55.5 µM
[5]
  IC50: 210 µM
[6]
  IC50: 6.09 µM
[7]
  IC50: > 1000 µM

## COc1ccc(-c2noc(C3CCCN3)n2)cc1OC1CCCC1 (stereo not drawn)
[1]
  IC50: 242 µM
[2]
  IC50: 0.043 µM
[3]
  IC50: > 1000 µM
[4]
  IC50: 212 µM
[5]
  IC50: 185 µM
[6]
  IC50: 19.5 µM
[7]
  IC50: > 1000 µM

## Fc1ccc(-c2nc(-c3ccccc3)no2)cc1
[1]
  IC50: > 1000 µM
[2]
  IC50: 23.7 µM
[3]
  IC50: > 1000 µM
[4]
  IC50: > 1000 µM
[5]
  IC50: > 1000 µM
[6]
  IC50: > 1000 µM
[7]
  IC50: > 1000 µM

## COc1cc(-c2noc(-c3ccncc3)n2)ccc1OCc1ccccc1
[1]
  IC50: > 1000 µM
[2]
  IC50: > 1000 µM
[3]
  IC50: > 1000 µM
[4]
  IC50: > 1000 µM
[5]
  IC50: > 1000 µM
[6]
  IC50: > 1000 µM
[7]
  IC50: > 1000 µM

## COc1ccc(-c2noc(-c3ccc(F)cc3)n2)cc1O
[1]
  IC50: > 1000 µM
[2]
  IC50: > 1000 µM
[3]
  IC50: > 1000 µM
[4]
  IC50: > 1000 µM
[5]
  IC50: > 1000 µM
[6]
  IC50: 351 µM
[7]
  IC50: > 1000 µM

## c1ccc(-c2noc(-c3ccncc3)n2)cc1
[1]
  IC50: 657 µM
[2]
  IC50: 710 µM
[3]
  IC50: > 1000 µM
[4]
  IC50: > 1000 µM
[5]
  IC50: > 1000 µM
[6]
  IC50: 497 µM
[7]
  IC50: > 1000 µM

## COc1ccc(-c2noc(C3CCNCC3)n2)cc1OC1CCCC1
[1]
  IC50: 0.057 µM
[2]
  IC50: 0.01 µM
[3]
  IC50: 3.88 µM
[4]
  IC50: 0.37 µM
[5]
  IC50: 1.54 µM
[6]
  IC50: 0.54 µM
[7]
  IC50: > 1000 µM

## COc1ccc(-c2noc(-c3ccc(O)cc3)n2)cc1OC1CCCC1
[1]
  IC50: 0.78 µM
[2]
  IC50: 0.86 µM
[3]
  IC50: 0.39 µM
[4]
  IC50: 0.31 µM
[5]
  IC50: 0.27 µM
[6]
  IC50: 0.48 µM
[7]
  IC50: 162 µM

## COc1ccc(-c2noc(Cc3c[nH]c4ccccc34)n2)cc1OC1CCCC1
[1]
  IC50: > 1000 µM
[2]
  IC50: > 1000 µM
[3]
  IC50: > 1000 µM
[4]
  IC50: > 1000 µM
[5]
  IC50: > 1000 µM
[6]
  IC50: 9.56 µM
[7]
  IC50: > 1000 µM
